The source made the active and inactive calls. The calls are words filed in the database; no cut-off is given here.
How the values were obtained:
Cell membrane [1] = test: Induction of inner membrane permeabilization in wild type Escherichia coli BW25113 assessed as perturbation of proton motive force at 64 ug/ml measured after 10 mins in presence of CCCP and glucose by Di0C2(3) probe based fluorescence assay; conditions: escherichia coli bw25113, 10 min, dose 64 µg/ml
Method in brief: (§1)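 Cell suspensions were left untreated or exposed to 8-128 µg/mL compound for 10 min. DiOC₂(3) was then added and fluorescence followed to a plateau. Cells were re-energized with 0.5% glucose, and the rise in fluorescence was read as membrane-potential build-up. CCCP was added last to dissipate the potential.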

Cell membrane [2] = test: Induction of outer membrane permeabilization in wild type Escherichia coli BW25113 assessed as increase in nitrocefin hydrolysis at 64 ug/ml in presence of CCCP by spectroscopic analysis; conditions: dose 64 µg/ml
Method in brief: (§2)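 Intact E. coli were treated with 10 μM CCCP to block nitrocefin efflux, then given compound, nothing, or polymyxin B as permeabilizer control. Nitrocefin was added, and hydrolysis by periplasmic β-lactamase was followed as the rise in absorbance at 490 nm. Duplicate experiments were run on different days.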

Cell membrane [3] = test: Induction of inner membrane permeabilization in wild type Escherichia coli BW25113 assessed as perturbation of proton motive force at 8 ug/ml measured after 10 mins in presence of CCCP and glucose by Di0C2(3) probe based fluorescence assay; conditions: escherichia coli bw25113, 10 min, dose 8 µg/ml; method in brief: as §1
Cell membrane [4] = test: Induction of outer membrane permeabilization in wild type Escherichia coli BW25113 assessed as increase in nitrocefin hydrolysis at 256 ug/ml in presence of CCCP by spectroscopic analysis; conditions: dose 256 µg/ml; method in brief: as §2
[5] = biological target: T1, Multidrug efflux pump subunit AcrB (Escherichia coli (strain K12)) (UniProt P31224); test: Inhibition of AcrB in multidrug-resistant Escherichia coli BW25113 assessed as potentiation of chloramphenicol-induced antibacterial activity by measuring fold change in chloramphenicol MIC at 64 ug/ml by checkerboard titration method relative to chloramphenicol MIC; conditions: dose 64.0 µg/ml
T1 sequence (whole entry): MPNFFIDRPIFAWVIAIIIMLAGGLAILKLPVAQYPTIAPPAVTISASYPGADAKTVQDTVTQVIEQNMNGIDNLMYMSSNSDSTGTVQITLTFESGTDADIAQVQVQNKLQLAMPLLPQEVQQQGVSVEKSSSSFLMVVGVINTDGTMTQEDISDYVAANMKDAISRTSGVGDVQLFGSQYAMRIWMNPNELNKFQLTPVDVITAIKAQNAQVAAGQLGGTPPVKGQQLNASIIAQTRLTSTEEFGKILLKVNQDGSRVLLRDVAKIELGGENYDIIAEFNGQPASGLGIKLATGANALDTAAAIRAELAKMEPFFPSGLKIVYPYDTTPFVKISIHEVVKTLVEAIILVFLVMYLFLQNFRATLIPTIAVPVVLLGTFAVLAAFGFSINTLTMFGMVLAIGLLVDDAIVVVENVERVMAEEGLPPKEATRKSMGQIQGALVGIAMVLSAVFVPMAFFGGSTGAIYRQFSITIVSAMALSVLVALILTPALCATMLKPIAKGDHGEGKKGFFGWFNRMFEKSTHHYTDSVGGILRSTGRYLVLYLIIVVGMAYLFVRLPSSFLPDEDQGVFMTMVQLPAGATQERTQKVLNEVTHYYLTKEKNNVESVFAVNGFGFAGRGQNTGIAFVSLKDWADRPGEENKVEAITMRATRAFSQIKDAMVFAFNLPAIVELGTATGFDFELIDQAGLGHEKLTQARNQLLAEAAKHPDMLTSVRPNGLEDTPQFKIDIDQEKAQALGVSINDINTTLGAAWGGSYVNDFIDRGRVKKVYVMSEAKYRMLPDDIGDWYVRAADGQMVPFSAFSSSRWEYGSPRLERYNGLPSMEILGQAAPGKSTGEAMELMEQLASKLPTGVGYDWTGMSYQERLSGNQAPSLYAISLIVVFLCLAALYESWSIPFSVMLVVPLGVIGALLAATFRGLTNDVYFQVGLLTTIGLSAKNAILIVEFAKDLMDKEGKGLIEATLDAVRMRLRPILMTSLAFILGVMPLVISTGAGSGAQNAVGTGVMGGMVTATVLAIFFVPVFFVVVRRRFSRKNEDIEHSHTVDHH

[6] = biological target: T1, Multidrug efflux pump subunit AcrB (Escherichia coli (strain K12)); test: Inhibition of AcrB in multidrug-resistant Escherichia coli BW25113 assessed as potentiation of tetraphenylphosphonium-induced antibacterial activity by measuring fold change in tetraphenylphosphonium MIC at 64 ug/ml by checkerboard titration method relative to tetraphenylphosphonium MIC; conditions: dose 64.0 µg/ml
[7] = biological target: T1, Multidrug efflux pump subunit AcrB (Escherichia coli (strain K12)); test: Inhibition of AcrB in Escherichia coli BW25113 assessed as reduction in glucose-induced nile red efflux at 100 to 200 uM preincubated for 15 mins followed by nile red addition and incubated for 3 hrs in shaker in presence of CCCP by fluorimetric analysis; conditions: dose 100-200 µM, time 3.25 hrs
Method in brief: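 Wild-type and AcrB-deleted cells were preloaded with Nile Red, with or without compound. Fluorescence was recorded, and efflux was triggered at 100 s with 0.2% glucose. Traces were compared with the deletion-strain level. Triplicate experiments used different cell batches.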

[8] = biological target: T1, Multidrug efflux pump subunit AcrB (Escherichia coli (strain K12)); test: Inhibition of AcrB in multidrug-resistant Escherichia coli BW25113 assessed as potentiation of levofloxacin-induced antibacterial activity by measuring fold change in levofloxacin MIC at 8 ug/ml by checkerboard titration method relative to levofloxacin MIC; conditions: dose 8.0 µg/ml
[9] = Cytotoxicity against human HepG2 cells assessed as growth inhibition at 10 uM relative to control; assay type: cell-based; conditions: read-out: GI
Method in brief: (§3)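 HepG2 cells treated at 10 μM and at 100 μM. Cell viability or inhibition rate recorded per concentration, with paclitaxel as positive control.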

[10] = Cytotoxicity against human HepG2 cells assessed as growth inhibition at 100 uM relative to control; assay type: cell-based; conditions: read-out: GI; method in brief: as §3
[11] = biological target: T1, Multidrug efflux pump subunit AcrB (Escherichia coli (strain K12)); test: Inhibition of AcrB in multidrug-resistant Escherichia coli BW25113 assessed as potentiation of tetraphenylphosphonium-induced antibacterial activity by measuring fold change in tetraphenylphosphonium MIC at 8 ug/ml by checkerboard titration method relative to tetraphenylphosphonium MIC; conditions: dose 8.0 µg/ml
[12] = biological target: T1, Multidrug efflux pump subunit AcrB (Escherichia coli (strain K12)); test: Inhibition of AcrB in multidrug-resistant Escherichia coli BW25113 assessed as potentiation of erythromycin-induced antibacterial activity by measuring fold change in erythromycin MIC at 8 ug/ml by checkerboard titration method relative to erythromycin MIC; conditions: dose 8.0 µg/ml
[13] = biological target: T1, Multidrug efflux pump subunit AcrB (Escherichia coli (strain K12)); test: Inhibition of AcrB in multidrug-resistant Escherichia coli BW25113 assessed as potentiation of tetraphenylphosphonium-induced antibacterial activity by measuring fold change in tetraphenylphosphonium MIC at 128 ug/ml by checkerboard titration method relative to tetraphenylphosphonium MIC; conditions: dose 128.0 µg/ml
[14] = biological target: T1, Multidrug efflux pump subunit AcrB (Escherichia coli (strain K12)); test: Inhibition of AcrB in multidrug-resistant Escherichia coli BW25113 assessed as potentiation of chloramphenicol-induced antibacterial activity by measuring fold change in chloramphenicol MIC at 128 ug/ml by checkerboard titration method relative to chloramphenicol MIC; conditions: dose 128.0 µg/ml
Cell membrane [15] = test: Induction of outer membrane permeabilization in wild type Escherichia coli BW25113 assessed as increase in nitrocefin hydrolysis at 32 ug/ml in presence of CCCP by spectroscopic analysis; conditions: dose 32 µg/ml; method in brief: as §2

With `CC1(C)CCc2c(C(=O)O)cc3c(OCc4ccccc4)cccc3c2O1` the Activity (Cell membrane [1]) was “Not Active”.
With `CC1(C)CCc2c(Cn3cnnn3)cc3c(OCc4ccccc4)cccc3c2O1` the Activity (Cell membrane [2]) was “Not Active”.
For `CC(C)NCCOc1ccc2c(c1)OC(C)(C)CC2=O`, the Activity (Cell membrane [3]) was “Not Active”.
With `CC1(C)CCc2c(-c3nnco3)cc3c(OCc4ccc([N+](=O)[O-])cc4)cccc3c2O1` the Activity (Cell membrane [4]) was “Not Active”.
For `CC1(C)CC(=O)c2ccc(OCC(=O)Nc3ccc(C#N)c(C(F)(F)F)c3)cc2O1`, the fold change (FC) [5] was 2, the fold change (FC) [6] was 4 and the inhibition [7] was “Active”. For the same compound, the Activity (Cell membrane [2]) was “Not Active” and the Activity (Cell membrane [1]) was “Not Active”.
In the case of `CC1(C)CCc2c(-c3nnco3)cc3c(OCc4ccc(C#N)cc4)cccc3c2O1`, the Activity (Cell membrane [1]) is reported as “Not Active”.
With `CC1(C)CC(=O)c2ccc(OCCNC3CCCC3)cc2O1` the inhibition [7] was “Active”.
In the case of `CC1CN(C(=O)c2cc3c(OCc4c(Cl)cccc4Cl)cccc3c3c2CCC(C)(C)O3)CC(C)O1` (configuration not stated), the Activity (Cell membrane [3]) is reported as “Not Active” and the fold change (FC) [8] is reported as 2.
For `Cc1ccccc1COc1cccc2c3c(c(-c4nnco4)cc12)CCC(C)(C)O3`, the Activity (Cell membrane [4]) was “Not Active”.
With `CC1(C)CCc2c(C(=O)N3CCOCC3)cc3c(OCc4ccc(C(F)(F)F)cc4)cccc3c2O1` the Activity (Cell membrane [3]) was “Not Active” and the Activity (Cell membrane [1]) was “Not Active”.
For `C=CC(=O)Nc1ccc(COc2cccc3c4c(c(C(=O)N5CCOCC5)cc23)CCC(C)(C)O4)cc1`, the Activity (Cell membrane [3]) was “Not Active”.
With `CC1(C)CCc2c(C(=O)N3CCOCC3)cc3c(OCc4ccccc4)cccc3c2O1` the Activity (Cell membrane [3]) was “Not Active”, the Activity (Cell membrane [1]) was “Not Active” and the inhibition at 10 µM [9] was 2%. The inhibition at 100 µM [10] was 66%.
In the case of `CNC(=O)c1ccc(COc2cccc3c4c(c(Cn5cnnn5)cc23)CCC(C)(C)O4)cc1`, the inhibition [7] is reported as “Active” and the Activity (Cell membrane [2]) is reported as “Not Active”.
With `COc1cccc(COc2cccc3c4c(c(-c5nnco5)cc23)CCC(C)(C)O4)c1` the inhibition [7] was “Active”.
`Cc1ccc(COc2cccc3c4c(c(-c5nnco5)cc23)CCC(C)(C)O4)cc1` gave a fold change (FC) [8] of 2, a fold change (FC) [11] of 2 and a fold change (FC) [12] of 2. For the same compound, the fold change (FC) [13] was under 16, the fold change (FC) [14] was under 16 and the inhibition at 10 µM [9] was 6%. It also gave an inhibition at 100 µM [10] of 87%.
In the case of `C=CC(=O)Nc1ccc(COc2cccc3c4c(c(Cn5cnnn5)cc23)CCC(C)(C)O4)cc1`, the Activity (Cell membrane [15]) is reported as “Not Active”.
